An excerpt weighted towards active compounds, which were near 2.5% of everything screened.
TRPC4 agonist: opens the mouse TRPC4 cation channel | Q9QUQ5 | HEK293 TRPC4beta/mu-opioid, Fluo4 calcium fluorescence; stronger effect = higher value | B-score at 10 µM | 310,000 compounds, 0.49% hits | AID 2237;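 active means B-score above 5 SD of library B-scores, and initial fluorescence ratio not above library mean plus 5 SD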;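 further: positive B-score marks a calcium rise read as TRPC4 activation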
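System: HEK293 cells stably co-expressing mouse TRPC4beta and mu-opioid receptor; Schedule: Fluo4 dye loading 45 min at room temperature, 110 s recording; Detection: Fluo4 fluorescence, kinetic; Evaluation: B-scored integrated calcium fluorescence ratio; Controls: buffer (low) and maximal DAMGO (high).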
TRPC6 inhibitor: blocks the mouse TRPC6 cation channel. AID 2553. Q61143. HEK293-TRPC6, membrane potential dye, ACh-evoked depolarization; stronger effect = lower value. 310,000 compounds, 1.1% hits. B-score at 10 µM;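 active means B-score under library mean minus 3 SD, initial fluorescence not abnormally high, positive integrated signal ratio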;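 further: B-score derived from integrated fluorescence ratio over the kinetic read; more negative B-score means stronger inhibition of depolarization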
Target sequence (Q61143 whole entry, looked up): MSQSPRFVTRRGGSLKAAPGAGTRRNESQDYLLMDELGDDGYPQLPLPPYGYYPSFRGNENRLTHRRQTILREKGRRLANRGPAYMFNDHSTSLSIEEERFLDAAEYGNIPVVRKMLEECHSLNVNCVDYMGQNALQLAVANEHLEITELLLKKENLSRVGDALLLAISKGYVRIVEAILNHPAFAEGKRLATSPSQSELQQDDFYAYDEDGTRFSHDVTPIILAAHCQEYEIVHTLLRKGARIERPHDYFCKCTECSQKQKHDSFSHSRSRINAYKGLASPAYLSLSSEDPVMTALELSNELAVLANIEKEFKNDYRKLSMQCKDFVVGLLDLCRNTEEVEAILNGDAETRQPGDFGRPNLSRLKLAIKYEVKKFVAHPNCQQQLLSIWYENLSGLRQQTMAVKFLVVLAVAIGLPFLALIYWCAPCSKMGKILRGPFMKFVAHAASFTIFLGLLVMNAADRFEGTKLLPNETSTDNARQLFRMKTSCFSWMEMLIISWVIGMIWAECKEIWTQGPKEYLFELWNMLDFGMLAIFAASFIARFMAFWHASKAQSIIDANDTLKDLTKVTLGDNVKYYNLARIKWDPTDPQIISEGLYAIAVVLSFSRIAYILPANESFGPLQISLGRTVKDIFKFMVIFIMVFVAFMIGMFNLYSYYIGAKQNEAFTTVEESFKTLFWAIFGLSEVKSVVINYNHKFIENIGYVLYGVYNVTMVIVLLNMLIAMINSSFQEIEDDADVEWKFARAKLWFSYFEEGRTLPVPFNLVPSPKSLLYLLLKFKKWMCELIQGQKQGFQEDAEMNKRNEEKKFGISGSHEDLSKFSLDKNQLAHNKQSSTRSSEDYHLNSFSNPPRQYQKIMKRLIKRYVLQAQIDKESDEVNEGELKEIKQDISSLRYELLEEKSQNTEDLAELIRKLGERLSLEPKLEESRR
TRPC4 PAM: TRPC4 (mouse) allosteric potentiation | HEK293 TRPC4beta/mu-opioid, DAMGO EC20, Fluo-4 Ca2+ flux; stronger effect = higher value | B-score at 10 µM | 310,000 compounds, 0.42% hits | AID 2227;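 active means B-score of calcium response area above 5 SD of library B-scores, with initial fluorescence ratio within 5 SD of library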;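 further: B-score of integrated fluorescence ratio over time as area under calcium response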
TRPC4 inh: blocks the mouse TRPC4 cation channel. HEK293 TRPC4beta/mu-opioid, DAMGO-evoked Fluo4 calcium flux; stronger effect = lower value. B-score at 10 µM. AID 2247. 300,000 compounds, 0.39% hits;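 active means B-score over 3 SD under the library average, no early fluorescence shift, positive overall ratio signal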
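Assay system – HEK293 line stably carrying TRPC4beta and mu-opioid receptor · Doses – single dose · Detection – Fluo4 calcium-dye fluorescence, kinetic read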
TRPC6 act: activates the mouse TRPC6 cation channel | Q61143 | HEK293-TRPC6 membrane potential dye fluorescence; stronger effect = higher value | B-score at 10 µM | 310,000 compounds, 0.13% hits | AID 2550;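 active means B-score of the integrated fluorescence ratio above library mean plus 3 SD, and starting fluorescence ratio within library mean plus 5 SD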;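 further: higher score means more depolarization so channel activation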
Platelet DG rel: platelet dense granule release activity | AID 1663 | human platelet-rich plasma, SFLLRN dense granule ATP release, luminescence | inhibition, %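 (compounds screened at 7.5 µM in platelet-rich plasma)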 | 300,000 compounds, 0.22% hits;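 active means mean replicate score, as percent of positive control, at or above 50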
TRPC4 sel inh 2: second check of whether TRPC6 inhibitors also affect mouse TRPC4 | shares compounds with TRPC6 inhibitor | HEK293 TRPC4/MOR, membrane potential dye fluorescence; channel activated by saturating DAMGO dose | inhibition, % at 10 µM | 920 compounds, 42% hits;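 active means compounds whose fluorescence signal differed from control wells by over 3 SD, either direction, in both duplicate plates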
TRPC4 spec: mouse TRPC4 off-target activity of TRPC6 inhibitors. activity change, negative = inhibition, % at 10 µM. 920 compounds, 61% hits. shares compounds with TRPC6 inhibitor. HEK293 TRPC4/mu-opioid, membrane potential fluorescence;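 active means rise or fall in signal beyond 3 SD of buffer-only wells in both replicate plates, either sign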;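 further: integrated kinetic ratio of fluorescence range over baseline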
HEK293 MPD ctr 2-1: second counter-screen for TRPC6 inhibitors: parental HEK293 cells; shares compounds with TRPC6 inhibitor; parental HEK293 membrane potential dye fluorescence; maximal acetylcholine challenge after compound addition; signal change vs control, % at 10 µM; 920 compounds, 31% hits;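 active means membrane potential signal moving either way by over 3 SD of the maximum-effect control, in both duplicate plates, meaning non-specific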
HEK293 MPD ctr-1: parental HEK293 nonspecific activity of TRPC6 inhibitors; shares compounds with TRPC6 inhibitor; parental HEK293 membrane potential dye fluorescence; membrane potential signal change, % at 10 µM; 920 compounds, 60% hits;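 active means membrane potential signal shifting up or down by more than 3 SD of buffer-only wells, on both duplicate plates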
HEK293 MPD ctr-2: counter-screen for TRPC6 modulators: effect in parental HEK293 cells; membrane potential signal change, % at 10 µM; membrane potential dye fluorescence; shares compounds with TRPC6 inhibitor; 2,400 compounds, 51% hits;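 active means membrane potential signal moves up or down beyond 5 SD from buffer-only wells, on both duplicate plates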
HEK293 MPD ctr 2-2: parental HEK293 nonspecific activity of TRPC6 modulators, second screen; shares compounds with TRPC6 inhibitor; membrane potential dye fluorescence; after compound, maximal acetylcholine stimulation; inhibition, % at 10 µM; 2,400 compounds, 14% hits;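 active means membrane potential signal drops by more than 5 SD from the mean control signal, in both duplicate plates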;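 further: plate controls were acetylcholine ECmax control wells for no effect and buffer only wells for full effect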
TRPC4/MOR mod: tests whether TRPC6 modulators also affect mouse TRPC4. shares compounds with TRPC6 inhibitor. HEK293 TRPC4/mu-opioid, membrane potential fluorescence. percent change from control (negative = decrease, positive = increase), % at 10 µM. 2,400 compounds, 69% hits;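 active means membrane potential signal moved up or down beyond 5 SD of buffer control wells, in both duplicate plates, actives on both sides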;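 further: plate controls were assay buffer wells for no effect and DAMGO maximal-effect wells for full effect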
TRPC4 ctr inh 2: mouse TRPC4 off-target activity of TRPC6 modulators, second screen | AID 488928 | HEK293 TRPC4/mu-opioid, membrane potential dye fluorescence; stimulated with maximal-effect DAMGO | 2,400 compounds, 55% hits | shares compounds with TRPC6 inhibitor | inhibition, % at 10 µM;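 active means drop in membrane potential signal beyond 5 SD of the control wells in both duplicate plates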;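 further: TRPC4 counter screen for TRPC6 hits run under conditions tuned for TRPC6 not TRPC4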
TRPC6 block conf: confirmation of mouse TRPC6 inhibitors | shares compounds with TRPC6 inhibitor | HEK293-TRPC6, membrane potential dye, ACh-evoked depolarization | inhibition, % at 10 µM | 3,300 compounds, 43% hits | AID 488960;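 active means fluorescence ratio falls more than 5 SD below the full-stimulation control mean, in both duplicate runs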;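 further: integrated fluorescence ratio of peak minus minimum over baseline after agonist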
TRPC6 act conf: mouse TRPC6 activator confirmation; AID 488961; activation, % at 10 µM; HEK293-TRPC6 membrane potential dye fluorescence, FDSS; shares compounds with TRPC6 inhibitor; 2,800 compounds, 11% hits;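 active means ratio signal rise beyond 5 SD above unstimulated control wells' mean, seen in both duplicate runs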;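 further: plate controls were buffer EC0 wells for no effect and acetylcholine ECmax response for full effect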
* = called active by the depositor; i = inactive; nt = not tested or not shown.

SMILES	TRPC4 agonist	TRPC6 inhibitor	TRPC4 PAM	TRPC4 inh	TRPC6 act	Platelet DG rel	TRPC4 sel inh 2	TRPC4 spec	HEK293 MPD ctr 2-1	HEK293 MPD ctr-1	HEK293 MPD ctr-2	HEK293 MPD ctr 2-2	TRPC4/MOR mod	TRPC4 ctr inh 2	TRPC6 block conf	TRPC6 act conf
Cc1ccc(-c2csc(NC(=O)/C=C/c3ccco3)c2C(=O)O)cc1	i	-5.2*	i	i	i	-3	nt	nt	nt	nt	i	i	i	i	i	i
COc1cc(Cn2c(=O)c3c(OC)c(C)cnc3n(C)c2=O)cc(OC)c1	i	i	i	i	i	-18	nt	nt	nt	nt	nt	nt	nt	nt	nt	nt
CN1C2CCC1CC(OC(c1ccccc1)c1ccccc1)C2 (stereo unspecified)	i	-7.1*	i	i	i	5	68%*	19%*	i	14%*	nt	nt	nt	nt	69%*	nt
CCN(CC)CCNc1cc(C)c(C#N)c2nc3ccccc3n12	i	-11*	i	i	i	10	nt	nt	nt	nt	-411%*	96%*	-66%*	62%*	71%*	i
CC1(c2nnc(Cc3ccccc3)o2)CC(c2cccc(Cl)c2)=NO1 (stereo unspecified)	i	i	i	i	i	5	nt	nt	nt	nt	nt	nt	nt	nt	nt	nt
O=C(N/N=C/c1sc(N2CCOCC2)nc1-c1ccccc1)c1cccc(S(=O)(=O)N2CCCC2)c1	i	-5.9*	i	i	i	2	nt	nt	nt	nt	454%*	i	-56%*	i	i	i
Cc1cc(C)c2nc(C)cc(Nc3ccc(C(=O)NCCO)cc3)c2c1	i	-10*	i	i	i	19	i	-20%*	-46%*	-308%*	nt	nt	nt	nt	56%*	i
CC(=O)Oc1ccc2nc(-c3ccc(Br)o3)oc(=O)c2c1	i	i	i	i	i	10	nt	nt	nt	nt	nt	nt	nt	nt	nt	nt
CCc1noc(C)c1C(=O)Nc1ccc(S(=O)(=O)N2CCCCC2)cc1	i	i	i	i	i	-14	nt	nt	nt	nt	nt	nt	nt	nt	nt	nt
Cc1cccc(-c2nc(CN3CCCC(C(=O)NC4CCC(C)CC4)C3)c(C)o2)c1 (stereo unspecified)	i	-6.5*	i	i	i	3	nt	nt	nt	nt	182%*	i	33%*	46%*	i	nt
O=C1c2cccc(Cl)c2C(=O)c2c1cccc2N1CCCC1	i	-8.3*	i	i	i	3	nt	nt	nt	nt	-98%*	i	-26%*	76%*	i	i
Cc1nc(Nc2ccncc2)c2oc3ccccc3c2n1	i	-6.4*	i	i	i	-7	nt	nt	nt	nt	106%*	113%*	11%*	i	56%*	i
CCN(CC)C(=O)c1sc(NC(=O)C(C)C)c(C#N)c1C	i	i	i	i	i	0	nt	nt	nt	nt	nt	nt	nt	nt	nt	nt
COc1cccc(C2c3c(C)nn(-c4ccc([N+](=O)[O-])cc4)c3N=C3C(=O)Nc4ccccc4N32)c1 (stereo unspecified)	i	-5.7*	i	i	i	2	nt	nt	nt	nt	i	i	i	54%*	i	i
CCN(CC)CCN(C(=O)C1=COCCO1)c1nc2cc3c(cc2s1)OCO3	i	-6.8*	i	i	i	0	52%*	-22%*	i	-184%*	nt	nt	nt	nt	i	i
Cn1c(=O)c2c(nc(Cl)n2CC(=O)NC2(C#N)CCCCC2)n(C)c1=O	i	i	i	i	i	-2	nt	nt	nt	nt	nt	nt	nt	nt	nt	nt
COc1cc(/C=N/n2cnnc2)ccc1OCC(=O)N1CCOCC1	i	-7.2*	i	i	i	2	nt	nt	nt	nt	-334%*	i	-54%*	44%*	46%*	i
Cc1ccc(NC(=O)CCC(=O)n2nc(C)cc2C)c(C)c1	i	-5.9*	i	i	i	-1	nt	nt	nt	nt	i	i	i	i	i	i
CCN(CC)CCCOC(=O)C1(c2ccccc2)CCCC1	i	-9.1*	i	i	i	1	i	12%*	12%*	12%*	nt	nt	nt	nt	60%*	nt
COc1ccc(C2=CSC3=NCCN23)cc1Br	i	-5.2*	i	i	i	-7	nt	nt	nt	nt	i	i	i	36%*	i	i
COc1ccccc1OCCNC(=O)Cc1ccc(S(=O)(=O)N2CCOCC2)s1	i	i	i	i	i	-5	nt	nt	nt	nt	nt	nt	nt	nt	nt	nt
CC(O)CNCCCOc1ccccc1OCc1ccccc1 (stereo unspecified)	i	i	i	i	i	1	nt	nt	nt	nt	nt	nt	nt	nt	nt	nt
CCCCNc1nc2sc3c(c2c(=O)n1-c1cccc(Cl)c1)CCN(C)C3	i	-6.1*	i	i	i	nt	nt	nt	nt	nt	i	i	i	58%*	i	i
O=C(NNc1c(F)c(F)cc(F)c1F)c1cc2ccccc2oc1=O	i	i	i	i	i	4	nt	nt	nt	nt	nt	nt	nt	nt	nt	nt

From PubChem
